Assay results from ChEMBL document CHEMBL4130443, “Targeting breast cancer stem cells by novel HDAC3-selective inhibitors” (Eur J Med Chem, 2017).
Activity calls are given as the source filed them. No cut-off for these calls is given here.

What was measured:
Histone deacetylase 1 [1] = molecular target: T1, Histone deacetylase 1 (Homo sapiens, UniProt Q13547); assay: Inhibition of human HDAC1 using p53 (379 to 382 residues) derived fluorogenic peptide RHKKAc
Histone deacetylase 2 [2] = molecular target: T2, Histone deacetylase 2 (Homo sapiens, UniProt Q92769); assay: Inhibition of human HDAC2 using p53 (379 to 382 residues) derived fluorogenic peptide RHKKAc
[3] = molecular target: Histone deacetylase 3/Nuclear receptor corepressor 2 (HDAC3/NCoR2) (Homo sapiens, UniProt O15379); assay: Inhibition of human HDAC3/NCOR2 using p53 (379 to 382 residues) derived fluorogenic peptide RHKKAc; assay type: protein-complex assay
Homo sapiens = species on record: Homo sapiens; assay: Selectivity index, ratio of IC50 for human HDAC1 to IC50 for human HDAC3
Histone deacetylase 1 [4] = molecular target: T1, Histone deacetylase 1; assay: Inhibition of human HDAC1 at 1 uM using p53 (379 to 382 residues) derived fluorogenic peptide RHKKAc
How it was run: (§1)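 Isoform profiling run by a commercial vendor with compounds at 1 µM. Values are percent inhibition, each the average of two determinations.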

Histone deacetylase 2 [5] = molecular target: T2, Histone deacetylase 2; assay: Inhibition of human HDAC2 at 1 uM using p53 (379 to 382 residues) derived fluorogenic peptide RHKKAc; how it was run: as §1
[6] = molecular target: Histone deacetylase 3/Nuclear receptor corepressor 2 (HDAC3/NCoR2) (Homo sapiens) (UniProt O15379+Q9Y618); assay: Inhibition of human HDAC3/NCOR2 at 1 uM using p53 (379 to 382 residues) derived fluorogenic peptide RHKKAc; assay type: protein-complex assay; how it was run: as §1
[7] = molecular target: Histone deacetylase 4 (Homo sapiens) (UniProt P56524); assay: Inhibition of human HDAC4 at 1 uM using Boc-Lys(trifluoroacetyl)-AMC substrate; how it was run: as §1
[8] = molecular target: Histone deacetylase 5 (Homo sapiens) (UniProt Q9UQL6); assay: Inhibition of human HDAC5 at 1 uM using Boc-Lys(trifluoroacetyl)-AMC substrate; how it was run: as §1
[9] = molecular target: T3, Protein deacetylase HDAC6 (Homo sapiens) (UniProt Q9UBN7); assay: Inhibition of human HDAC6 at 1 uM using p53 (379 to 382 residues) derived fluorogenic peptide RHKKAc; how it was run: as §1
T3 sequence (whole entry): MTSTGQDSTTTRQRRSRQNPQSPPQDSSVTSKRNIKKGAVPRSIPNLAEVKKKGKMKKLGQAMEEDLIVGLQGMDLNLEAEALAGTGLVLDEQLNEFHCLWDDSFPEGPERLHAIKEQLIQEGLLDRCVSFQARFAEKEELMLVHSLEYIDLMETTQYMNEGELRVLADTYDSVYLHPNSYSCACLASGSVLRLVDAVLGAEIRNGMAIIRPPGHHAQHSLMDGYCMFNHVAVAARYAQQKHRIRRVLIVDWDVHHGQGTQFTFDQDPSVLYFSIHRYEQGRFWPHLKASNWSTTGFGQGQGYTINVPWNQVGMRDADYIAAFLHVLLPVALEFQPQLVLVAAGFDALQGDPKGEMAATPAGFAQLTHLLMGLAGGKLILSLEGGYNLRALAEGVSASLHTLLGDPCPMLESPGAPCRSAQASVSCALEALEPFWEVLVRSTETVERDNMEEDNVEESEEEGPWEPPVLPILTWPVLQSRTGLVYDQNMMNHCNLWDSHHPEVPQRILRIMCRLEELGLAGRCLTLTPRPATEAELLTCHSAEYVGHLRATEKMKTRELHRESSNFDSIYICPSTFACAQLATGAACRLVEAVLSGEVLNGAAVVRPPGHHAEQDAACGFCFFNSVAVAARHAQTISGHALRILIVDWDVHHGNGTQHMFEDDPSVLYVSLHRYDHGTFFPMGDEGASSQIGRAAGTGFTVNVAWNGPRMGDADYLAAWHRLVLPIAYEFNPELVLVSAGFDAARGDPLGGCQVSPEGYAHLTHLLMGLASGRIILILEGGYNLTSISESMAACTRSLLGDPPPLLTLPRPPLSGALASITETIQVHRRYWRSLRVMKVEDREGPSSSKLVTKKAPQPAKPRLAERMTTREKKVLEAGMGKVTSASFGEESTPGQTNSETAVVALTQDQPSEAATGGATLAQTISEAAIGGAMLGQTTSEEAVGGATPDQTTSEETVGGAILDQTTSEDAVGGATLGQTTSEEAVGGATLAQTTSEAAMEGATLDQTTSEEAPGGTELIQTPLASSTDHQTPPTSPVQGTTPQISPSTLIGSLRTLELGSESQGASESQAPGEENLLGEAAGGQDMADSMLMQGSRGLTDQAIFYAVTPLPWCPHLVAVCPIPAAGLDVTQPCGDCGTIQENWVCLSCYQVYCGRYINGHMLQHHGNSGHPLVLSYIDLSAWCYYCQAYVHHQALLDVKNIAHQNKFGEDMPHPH

[10] = molecular target: T4, Histone deacetylase 8 (Homo sapiens) (UniProt Q9BY41); assay: Inhibition of human HDAC8 at 1 uM using p53 (379 to 382 residues) derived fluorogenic peptide RHKAcKAc; how it was run: as §1
T4 sequence (whole entry): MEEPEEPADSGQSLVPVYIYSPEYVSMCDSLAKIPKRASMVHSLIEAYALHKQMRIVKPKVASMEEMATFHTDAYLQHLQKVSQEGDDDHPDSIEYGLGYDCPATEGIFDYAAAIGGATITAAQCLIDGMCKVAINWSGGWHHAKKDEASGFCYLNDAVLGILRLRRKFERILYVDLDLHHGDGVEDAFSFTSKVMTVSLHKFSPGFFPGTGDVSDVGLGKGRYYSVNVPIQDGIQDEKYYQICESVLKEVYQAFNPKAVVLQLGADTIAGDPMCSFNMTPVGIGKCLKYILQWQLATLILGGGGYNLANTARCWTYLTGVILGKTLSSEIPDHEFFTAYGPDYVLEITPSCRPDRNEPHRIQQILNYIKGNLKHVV

[11] = molecular target: T3, Protein deacetylase HDAC6 (Homo sapiens); assay: Inhibition of HDAC6 in human MDA-MB-231 cells assessed as increase in histone H3K9 acetylation at 0.1 to 2.5uM incubated for 48 hrs by Western blot method; assay type: cell-based; conditions: in the assay text read “tubulin acetylation” for “histone H3K9 acetylation”
How it was run: (§2)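 Cells treated 48 h at the indicated concentrations, with a reference HDAC inhibitor at 0.25 µM as positive control on each blot. Lysed in 1% SDS, 10 mM EDTA, 50 mM Tris-HCl pH 8.1 with protease/phosphatase inhibitors, then sonicated. Equal protein by SDS-PAGE on nitrocellulose. Primary antibodies 1:1000 overnight at 4°C, HRP secondary, ECL. Blots for pan-H3 and H3K9 acetylation, tubulin acetylation and Notch1.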

[12] = molecular target: T4, Histone deacetylase 8 (Homo sapiens); assay: Inhibition of HDAC8 in human MDA-MB-231 cells assessed as reduction in Notch1 expression at 0.1 to 2.5uM incubated for 48 hrs by Western blot method; assay type: cell-based; how it was run: as §2

Sequence of Histone deacetylase 4 (Homo sapiens) (P56524 whole entry): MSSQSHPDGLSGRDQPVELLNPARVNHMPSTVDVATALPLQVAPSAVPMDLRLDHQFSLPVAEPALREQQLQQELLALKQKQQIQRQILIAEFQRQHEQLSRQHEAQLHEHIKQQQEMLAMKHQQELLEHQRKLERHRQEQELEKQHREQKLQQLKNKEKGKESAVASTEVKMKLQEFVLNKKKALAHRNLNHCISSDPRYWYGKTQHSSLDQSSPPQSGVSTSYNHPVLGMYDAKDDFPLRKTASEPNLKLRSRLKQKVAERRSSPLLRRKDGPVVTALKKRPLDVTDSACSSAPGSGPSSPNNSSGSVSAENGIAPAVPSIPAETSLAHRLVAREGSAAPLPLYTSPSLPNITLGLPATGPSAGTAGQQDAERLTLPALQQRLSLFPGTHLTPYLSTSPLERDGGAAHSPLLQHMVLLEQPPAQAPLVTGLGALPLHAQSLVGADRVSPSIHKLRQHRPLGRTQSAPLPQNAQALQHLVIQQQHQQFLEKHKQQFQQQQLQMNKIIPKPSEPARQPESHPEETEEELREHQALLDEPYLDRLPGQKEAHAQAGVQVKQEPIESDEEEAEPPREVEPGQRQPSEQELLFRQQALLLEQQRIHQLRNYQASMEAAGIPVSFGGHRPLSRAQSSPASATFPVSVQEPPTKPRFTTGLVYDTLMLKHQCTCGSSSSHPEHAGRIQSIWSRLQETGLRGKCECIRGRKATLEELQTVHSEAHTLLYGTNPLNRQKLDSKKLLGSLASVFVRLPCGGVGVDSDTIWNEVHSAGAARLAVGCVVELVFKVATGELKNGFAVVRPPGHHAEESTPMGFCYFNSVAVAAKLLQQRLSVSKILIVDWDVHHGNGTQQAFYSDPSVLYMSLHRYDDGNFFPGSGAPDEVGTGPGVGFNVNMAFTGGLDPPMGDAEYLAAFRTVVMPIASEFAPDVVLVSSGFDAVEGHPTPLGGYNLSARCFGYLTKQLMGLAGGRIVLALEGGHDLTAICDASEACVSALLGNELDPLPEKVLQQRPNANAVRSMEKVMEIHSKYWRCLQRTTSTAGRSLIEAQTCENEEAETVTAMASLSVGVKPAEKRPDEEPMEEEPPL
T1 sequence (Q13547 whole entry, the tested form may be a part): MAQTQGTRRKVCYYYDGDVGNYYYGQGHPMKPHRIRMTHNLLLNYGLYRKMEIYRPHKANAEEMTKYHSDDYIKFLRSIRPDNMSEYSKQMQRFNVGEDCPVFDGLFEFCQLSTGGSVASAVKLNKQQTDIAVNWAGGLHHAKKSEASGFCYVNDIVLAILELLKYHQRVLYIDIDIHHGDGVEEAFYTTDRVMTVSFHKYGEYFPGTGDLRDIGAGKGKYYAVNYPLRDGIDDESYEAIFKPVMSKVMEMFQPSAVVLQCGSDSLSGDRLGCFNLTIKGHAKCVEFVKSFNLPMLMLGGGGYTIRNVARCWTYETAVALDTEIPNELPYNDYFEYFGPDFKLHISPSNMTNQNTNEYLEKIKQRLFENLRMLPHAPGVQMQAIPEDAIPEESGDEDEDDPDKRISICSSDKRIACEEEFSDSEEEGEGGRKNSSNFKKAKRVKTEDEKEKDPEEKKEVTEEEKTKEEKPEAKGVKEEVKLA
Sequence of Histone deacetylase 3/Nuclear receptor corepressor 2 (HDAC3/NCoR2) (O15379 whole entry, the tested form may be a part): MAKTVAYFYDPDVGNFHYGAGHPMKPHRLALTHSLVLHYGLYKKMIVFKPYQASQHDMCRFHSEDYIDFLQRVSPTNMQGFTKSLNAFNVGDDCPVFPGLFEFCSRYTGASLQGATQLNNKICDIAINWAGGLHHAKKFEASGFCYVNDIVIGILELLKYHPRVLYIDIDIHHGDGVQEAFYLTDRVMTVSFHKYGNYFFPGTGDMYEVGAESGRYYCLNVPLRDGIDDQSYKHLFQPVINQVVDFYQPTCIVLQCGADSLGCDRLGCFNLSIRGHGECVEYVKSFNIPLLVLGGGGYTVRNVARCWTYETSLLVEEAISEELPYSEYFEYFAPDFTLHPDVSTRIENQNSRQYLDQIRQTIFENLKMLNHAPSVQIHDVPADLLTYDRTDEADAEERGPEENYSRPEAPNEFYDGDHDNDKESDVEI
Sequence of Histone deacetylase 3/Nuclear receptor corepressor 2 (HDAC3/NCoR2) (Q9Y618 whole entry, further chain, the tested form may be a part): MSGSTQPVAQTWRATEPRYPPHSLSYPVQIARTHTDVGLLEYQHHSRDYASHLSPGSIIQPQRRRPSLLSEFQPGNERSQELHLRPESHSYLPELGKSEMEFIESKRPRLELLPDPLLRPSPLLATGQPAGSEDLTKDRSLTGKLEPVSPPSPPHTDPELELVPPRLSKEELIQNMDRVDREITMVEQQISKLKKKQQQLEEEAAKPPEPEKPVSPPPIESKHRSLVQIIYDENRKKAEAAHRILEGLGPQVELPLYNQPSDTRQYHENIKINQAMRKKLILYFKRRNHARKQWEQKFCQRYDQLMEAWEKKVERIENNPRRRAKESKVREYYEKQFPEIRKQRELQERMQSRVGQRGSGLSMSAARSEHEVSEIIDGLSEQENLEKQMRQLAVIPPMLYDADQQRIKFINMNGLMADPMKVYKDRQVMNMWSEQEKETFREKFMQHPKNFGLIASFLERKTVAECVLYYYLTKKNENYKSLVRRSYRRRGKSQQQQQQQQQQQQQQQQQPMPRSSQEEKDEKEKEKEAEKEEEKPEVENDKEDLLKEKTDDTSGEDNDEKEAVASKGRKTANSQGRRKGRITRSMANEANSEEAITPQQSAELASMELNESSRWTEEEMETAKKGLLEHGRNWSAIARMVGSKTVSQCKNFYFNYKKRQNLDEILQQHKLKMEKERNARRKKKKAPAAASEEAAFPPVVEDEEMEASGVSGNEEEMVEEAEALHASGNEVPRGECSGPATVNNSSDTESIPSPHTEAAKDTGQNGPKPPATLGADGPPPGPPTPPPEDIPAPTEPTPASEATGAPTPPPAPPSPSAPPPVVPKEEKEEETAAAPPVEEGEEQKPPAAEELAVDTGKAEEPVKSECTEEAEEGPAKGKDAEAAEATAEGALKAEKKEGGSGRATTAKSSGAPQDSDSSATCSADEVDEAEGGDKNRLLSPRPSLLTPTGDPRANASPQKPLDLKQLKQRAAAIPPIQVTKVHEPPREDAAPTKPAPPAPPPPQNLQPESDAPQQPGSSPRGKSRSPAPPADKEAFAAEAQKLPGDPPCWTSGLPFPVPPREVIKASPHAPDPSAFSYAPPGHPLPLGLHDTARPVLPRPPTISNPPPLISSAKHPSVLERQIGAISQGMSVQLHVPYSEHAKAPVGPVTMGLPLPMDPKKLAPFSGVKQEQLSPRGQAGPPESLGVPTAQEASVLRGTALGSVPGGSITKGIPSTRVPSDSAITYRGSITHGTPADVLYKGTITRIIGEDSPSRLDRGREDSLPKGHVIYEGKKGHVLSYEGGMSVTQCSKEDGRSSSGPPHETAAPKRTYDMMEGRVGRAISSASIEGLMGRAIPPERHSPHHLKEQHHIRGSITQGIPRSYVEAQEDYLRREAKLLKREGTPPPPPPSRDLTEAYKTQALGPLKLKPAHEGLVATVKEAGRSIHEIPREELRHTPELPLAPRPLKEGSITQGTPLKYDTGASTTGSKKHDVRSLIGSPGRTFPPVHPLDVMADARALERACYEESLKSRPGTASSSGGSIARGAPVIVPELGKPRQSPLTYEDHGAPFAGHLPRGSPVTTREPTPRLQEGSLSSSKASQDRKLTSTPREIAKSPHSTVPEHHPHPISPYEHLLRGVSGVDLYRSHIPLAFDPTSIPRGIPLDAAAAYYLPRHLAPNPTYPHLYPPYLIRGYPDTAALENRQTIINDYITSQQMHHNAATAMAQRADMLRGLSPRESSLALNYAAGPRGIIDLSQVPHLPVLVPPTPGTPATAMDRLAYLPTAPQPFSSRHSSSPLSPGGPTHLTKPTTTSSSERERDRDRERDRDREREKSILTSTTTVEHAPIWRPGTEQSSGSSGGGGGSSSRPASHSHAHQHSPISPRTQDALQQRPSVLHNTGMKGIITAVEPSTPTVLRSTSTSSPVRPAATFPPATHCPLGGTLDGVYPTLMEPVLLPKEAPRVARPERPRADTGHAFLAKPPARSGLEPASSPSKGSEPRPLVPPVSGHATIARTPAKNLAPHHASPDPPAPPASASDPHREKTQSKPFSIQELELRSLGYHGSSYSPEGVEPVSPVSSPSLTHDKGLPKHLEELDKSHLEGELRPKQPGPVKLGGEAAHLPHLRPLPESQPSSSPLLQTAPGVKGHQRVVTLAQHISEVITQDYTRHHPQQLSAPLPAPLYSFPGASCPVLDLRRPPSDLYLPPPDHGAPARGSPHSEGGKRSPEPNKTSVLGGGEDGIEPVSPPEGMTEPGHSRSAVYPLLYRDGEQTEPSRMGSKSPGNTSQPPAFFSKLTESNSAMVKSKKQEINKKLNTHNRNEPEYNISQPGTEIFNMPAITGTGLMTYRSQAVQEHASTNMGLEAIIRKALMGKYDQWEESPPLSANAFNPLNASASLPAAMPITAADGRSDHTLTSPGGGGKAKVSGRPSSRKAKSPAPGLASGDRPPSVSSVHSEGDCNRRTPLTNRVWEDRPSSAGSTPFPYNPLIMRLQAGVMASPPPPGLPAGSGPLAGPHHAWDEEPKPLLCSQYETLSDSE
T2 sequence (Q92769 whole entry, the tested form may be a part): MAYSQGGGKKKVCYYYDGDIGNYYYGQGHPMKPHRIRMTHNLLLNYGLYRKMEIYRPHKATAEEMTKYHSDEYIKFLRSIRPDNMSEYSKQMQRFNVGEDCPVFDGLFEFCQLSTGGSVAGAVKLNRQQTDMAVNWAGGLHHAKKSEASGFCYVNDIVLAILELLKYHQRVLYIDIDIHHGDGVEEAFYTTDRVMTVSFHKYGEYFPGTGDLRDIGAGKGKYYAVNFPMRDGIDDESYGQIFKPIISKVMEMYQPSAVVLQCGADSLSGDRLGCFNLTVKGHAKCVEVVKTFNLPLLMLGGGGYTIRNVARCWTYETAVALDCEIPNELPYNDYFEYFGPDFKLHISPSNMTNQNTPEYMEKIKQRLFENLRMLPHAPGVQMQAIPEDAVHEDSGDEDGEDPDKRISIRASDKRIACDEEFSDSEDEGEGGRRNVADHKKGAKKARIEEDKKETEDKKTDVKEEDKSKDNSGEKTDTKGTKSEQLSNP

SMILES	IC50 (Histone deacetylase 1 [1])	IC50 (Histone deacetylase 2 [2])	IC50 [3]	Ratio IC50 (Homo sapiens)	inhibition (Histone deacetylase 1 [4])	inhibition (Histone deacetylase 2 [5])	inhibition [6]	inhibition [7]	inhibition [8]	inhibition [9]	inhibition [10]	inhibition [11]	inhibition [12]
Nc1cc(F)ccc1NC(=O)c1ccc(NC(=O)CCc2ccccc2)cc1	1200 nM	1100 nM	800 nM										
Nc1cc(F)ccc1NC(=O)c1ccc(NC(=O)Cc2ccc(F)cc2)cn1	370 nM	3000 nM	390 nM										
CC(C)(C(=O)Nc1ccc(C(=O)Nc2ccccc2N)cc1)c1ccccc1					49%	34%	36%	6%	0%	4%	0%		
Nc1cc(F)ccc1NC(=O)c1ccc(NC(=O)[C@@H]2C[C@@H]2c2ccccc2)cc1 (relative stereo)	1300 nM	2100 nM	200 nM										
CC(C)[C@H](C(=O)Nc1ccc(C(=O)Nc2ccc(F)cc2N)nc1)c1ccccc1	1500 nM	2500 nM	300 nM									inactive	inactive
C[C@@H](C(=O)Nc1ccc(C(=O)Nc2ccc(F)cc2N)cc1)c1ccccc1	1800 nM	2800 nM	210 nM	8.6									
Nc1cc(F)ccc1NC(=O)c1ccc(NC(=O)Cc2ccc(F)cc2)cc1	5500 nM	2700 nM	200 nM										
CC(C)[C@@H](C(=O)Nc1ccc(C(=O)Nc2ccc(F)cc2N)nc1)c1ccccc1	520 nM	1100 nM	80 nM	6.5								inactive	inactive
Nc1cc(F)ccc1NC(=O)c1ccc(NC(=O)Cc2ccc(C(F)(F)F)cc2)cc1	1500 nM	1300 nM	200 nM		41%	32%	36%	0%	0%	0%	5%		
CC(C)[C@@H](C(=O)Nc1ccc(C(=O)Nc2ccc(F)cc2N)cn1)c1ccccc1	> 10000 nM	8400 nM	1700 nM										
Nc1ccccc1NC(=O)c1ccc(NC(=O)Cc2ccc(C(F)(F)F)cc2)cc1					78%	38%	33%	0%	0%	0%	0%		

Second part, the compound after the results:

IC50 (Histone deacetylase 1 [1])	IC50 (Histone deacetylase 2 [2])	IC50 [3]	Ratio IC50 (Homo sapiens)	inhibition (Histone deacetylase 1 [4])	inhibition (Histone deacetylase 2 [5])	inhibition [6]	inhibition [7]	inhibition [8]	inhibition [9]	inhibition [10]	inhibition [11]	inhibition [12]	SMILES
1200 nM	1200 nM	110 nM	10.9										CC[C@@H](C(=O)Nc1ccc(C(=O)Nc2ccc(F)cc2N)cc1)c1ccccc1
> 10000 nM	> 10000 nM	> 10000 nM											Nc1cc(F)ccc1NC(=O)c1ccc(NC(=O)Cc2ccc(C(F)(F)F)cc2)cn1
1200 nM	4900 nM	1000 nM											Nc1cc(F)ccc1NC(=O)c1ccc(NC(=O)C2CC2c2ccccc2)cn1 (configuration not stated)
2500 nM	4800 nM	170 nM	14.7										CC[C@H](C(=O)Nc1ccc(C(=O)Nc2ccc(F)cc2N)cc1)c1ccccc1
1200 nM	1800 nM	1000 nM	1.2	42%	26%	78%	0%	0%	0%	6%			CC(C)[C@@H](C(=O)Nc1ccc(C(=O)Nc2ccc(F)cc2N)cc1)c1ccccc1
760 nM	3000 nM	580 nM									inactive	inactive	C[C@@H](C(=O)Nc1ccc(C(=O)Nc2ccc(F)cc2N)nc1)c1ccccc1
1300 nM	7800 nM	> 10000 nM		inactive	inactive	inactive							Nc1cc(F)ccc1NC(=O)c1ccc(NC(=O)CCc2ccccc2)cn1
610 nM	4200 nM	530 nM											CC[C@H](C(=O)Nc1ccc(C(=O)Nc2ccc(F)cc2N)nc1)c1ccccc1
1100 nM	2000 nM	520 nM											Nc1cc(F)ccc1NC(=O)c1ccc(NC(=O)Cc2ccccc2)cn1
1400 nM	2000 nM	130 nM									inactive	inactive	C[C@H](C(=O)Nc1ccc(C(=O)Nc2ccc(F)cc2N)nc1)c1ccccc1
> 10000 nM	> 10000 nM	200 nM		0%	9%	82%	0%	3%	0%	14%			Nc1cc(F)ccc1NC(=O)c1ccc(NC(=O)C2CC2c2ccccc2)cc1 (configuration not stated)
300 nM	630 nM	60 nM									inactive	inactive	CC[C@@H](C(=O)Nc1ccc(C(=O)Nc2ccc(F)cc2N)nc1)c1ccccc1
				6%	4%	0%	3%	0%	0%	0%			CC(C)[C@@H](C(=O)Nc1ccc(C(=O)Nc2ccc(C(F)(F)F)cc2N)cc1)c1ccccc1
3200 nM	3400 nM	230 nM	13										C[C@H](C(=O)Nc1ccc(C(=O)Nc2ccc(F)cc2N)cc1)c1ccccc1
